Measured values as given in ChEMBL document CHEMBL1138853, “Synthesis and antituberculosis activity of a novel series of optically active 6-nitro-2,3-dihydroimidazo[2,1-b]oxazoles” (2006).
≈ marks a conversion by molar mass, not a printed value.

Tests used:
[1] = test system: Mycobacterium tuberculosis; test: Antituberculosis activity against Mycobacterium tuberculosis H37Rv; type: functional
Procedure, shortened: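 Agar dilution on 7H11 plates with drug-susceptible and drug-resistant M. tuberculosis H37Rv strains grown in Middlebrook 7H9 broth. Frozen stocks (-80 °C) diluted to about 10⁶ CFU/mL and spotted with a multipoint inoculator onto drug-containing plates. Drugs dissolved in DMSO and serially diluted 2-fold in DMSO. Read-out: MIC.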

[2] = test system: Mycobacterium tuberculosis; test: Reduction in log CFU of Mycobacterium tuberculosis Kurono infected in mouse lung at 50 mg/kg, po relative to control; type: functional
Procedure, shortened: (§1)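 Mice weighing 20-25 g infected intravenously via tail vein with 10⁴ CFU of M. tuberculosis Kurono. Oral dosing once daily at 0.5-50 mg/kg for 10 days (n = 2), starting the day after infection. Sacrificed on day 11; lungs homogenised and dilution-plated on 7H11 agar at 37 °C for 14 days. Mean log CFU reduction calculated against untreated controls.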

[3] = test system: Mycobacterium tuberculosis; test: Decrease in Mycobacterium tuberculosis count in mouse pulmonary; type: functional, organism-based
Procedure, shortened: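 ICR male mice (20-25 g) infected intravenously via tail vein with 10⁴ CFU of M. tuberculosis Kurono. Dosed orally once daily as a 5% gum arabic suspension for 28 days (n = 6), starting the day after infection. Sacrificed on day 29; lung homogenates plated on 7H11 agar at 37 °C for 14 days. Counts compared with untreated controls.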

[4] = test system: Mycobacterium tuberculosis; test: Reduction in log CFU of Mycobacterium tuberculosis Kurono infected in mouse lung at 10 mg/kg, po after 10 days; type: functional; procedure, shortened: as §1
[5] = test system: Mycobacterium tuberculosis; test: Reduction in log CFU of Mycobacterium tuberculosis Kurono infected in mouse lung at 0.5 mg/kg, po after 10 days; type: functional; procedure, shortened: as §1
[6] = test system: Mycobacterium tuberculosis; test: Reduction in log CFU of Mycobacterium tuberculosis Kurono infected in mouse lung at 5 mg/kg, po after 10 days; type: functional; procedure, shortened: as §1

Compound | MIC [1] [µg/mL] | Activity [2] | also measured
C[C@]1(COc2ccc(N3CC[S+]([O-])CC3)cc2)Cn2cc([N+](=O)[O-])nc2O1 | 6.25 (≈ 15.9 µM) | – | –
C[C@]1(COc2ccc(N3CCC(Oc4ccc(Cl)cc4)CC3)cc2)Cn2cc([N+](=O)[O-])nc2O1 | 0.05 (≈ 0.103 µM) | 2.2 | –
C[C@]1(COc2ccc(N3CCC(Oc4ccc(OC(F)(F)F)cc4)CC3)cc2)Cn2cc([N+](=O)[O-])nc2O1 [DELAMANID] | 0.006 (≈ 0.0112 µM) | >3.8 | Activity [3]: Dose-dependent effect; Activity [4]: >4.4; Activity [5]: 2.5
C[C@]1(COc2ccc(C(F)(F)F)cc2)Cn2cc([N+](=O)[O-])nc2O1 | 0.2 (≈ 0.583 µM) | >4.4 | –
C[C@]1(COc2ccc(N3CCSCC3)cc2)Cn2cc([N+](=O)[O-])nc2O1 | 0.78 (≈ 2.07 µM) | 0 | –
C[C@]1(COc2ccc(N3CCC(Oc4ccccc4OC(F)(F)F)CC3)cc2)Cn2cc([N+](=O)[O-])nc2O1 | 0.39 (≈ 0.73 µM) | 3 | –
C[C@@]1(COc2ccccc2)Cn2cc([N+](=O)[O-])nc2O1 | 3.13 (≈ 11.4 µM) | – | –
C[C@]1(COc2ccc(N3CCCCC3)cc2)Cn2cc([N+](=O)[O-])nc2O1 | 0.78 (≈ 2.18 µM) | 1.9 | –
C[C@]1(COc2ccc(N3CCC(Oc4ccc(C(F)(F)F)cc4)CC3)cc2)Cn2cc([N+](=O)[O-])nc2O1 | 0.012 (≈ 0.0231 µM) | 2.2 | –
O=[N+]([O-])c1cn2c(n1)OC(COCc1ccccc1)C2 (centres undefined) | 3.13 (≈ 11.4 µM) | – | –
C[C@]1(COc2ccc(OC(F)(F)F)cc2)Cn2cc([N+](=O)[O-])nc2O1 | 0.2 (≈ 0.557 µM) | >3.6 | Activity [4]: 3; Activity [5]: 0.4
Cc1ccc(OC2CCN(c3ccc(OC[C@@]4(C)Cn5cc([N+](=O)[O-])nc5O4)cc3)CC2)cc1 | 0.78 (≈ 1.68 µM) | 0.6 | –
O=[N+]([O-])c1cn2c(n1)OC(COC/C=C/c1ccccc1)C2 (centres undefined) | 12.5 (≈ 41.5 µM) | – | –
COc1ccc(OC2CCN(c3ccc(OC[C@@]4(C)Cn5cc([N+](=O)[O-])nc5O4)cc3)CC2)cc1 | 0.39 (≈ 0.812 µM) | 0.1 | –
C[C@]1(COc2ccc(N3CCC(Oc4ccccc4)CC3)cc2)Cn2cc([N+](=O)[O-])nc2O1 | 0.39 (≈ 0.866 µM) | 2.8 | –
C[C@]1(COc2ccc(Cl)cc2)Cn2cc([N+](=O)[O-])nc2O1 | 0.024 (≈ 0.0775 µM) | >3.1 | –
C[C@]1(COc2ccccc2)Cn2cc([N+](=O)[O-])nc2O1 | 0.05 (≈ 0.182 µM) | 2 | –
C[C@]1(COc2ccc(N3CCC(Oc4cccc(OC(F)(F)F)c4)CC3)cc2)Cn2cc([N+](=O)[O-])nc2O1 | 0.024 (≈ 0.0449 µM) | >4.4 | –
C[C@]1(COc2ccc(N3CCC(Oc4ccc(F)cc4)CC3)cc2)Cn2cc([N+](=O)[O-])nc2O1 | 0.39 (≈ 0.832 µM) | 2.2 | –
CC1(COc2ccccc2)Cn2cc([N+](=O)[O-])nc2O1 (centres undefined) | 0.1 (≈ 0.363 µM) | – | –
COc1ccc(OC[C@@]2(C)Cn3cc([N+](=O)[O-])nc3O2)cc1 | 0.05 (≈ 0.164 µM) | 0.72 | –
O=[N+]([O-])c1cn2c(n1)OC(COCCc1ccccc1)C2 (centres undefined) | 1.56 (≈ 5.39 µM) | – | –
C[C@]1(COc2ccc(N3CCOCC3)cc2)Cn2cc([N+](=O)[O-])nc2O1 | 0.78 (≈ 2.16 µM) | 1.3 | –
Cc1ccc(OC[C@@]2(C)Cn3cc([N+](=O)[O-])nc3O2)cc1 | 0.012 (≈ 0.0415 µM) | 2.9 | –
CO[C@H]1/C=C/O[C@@]2(C)Oc3c(C)c(O)c4c(O)c(c(/C=N/N5CCN(C)CC5)c(O)c4c3C2=O)NC(=O)/C(C)=C\C=C\[C@H](C)[C@H](O)[C@@H](C)[C@@H](O)[C@@H](C)[C@H](OC(C)=O)[C@@H]1C [RIFAMPIN] | 0.1 (≈ 0.122 µM) | – | Activity [6]: 0.5
